Source: PubChem BioAssay (several laboratories)
Only some compounds are listed: those with a hit (about 2% of all), similar ones and a draw of the others.
MC4R ag barr = activates human MC4R beta-arrestin recruitment; U2OS MC4R beta-arrestin complementation, luminescence; percent of melanotan II response, DMSO zero; activation, % at 8.9 µM; actives 0.98% (n = 360,000); AID 540308;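 active = activation above a per-plate cutoff, the mean activation of sample wells on that plate plus 3 SD, cut at about 8% in these data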
Target sequence (P32245 whole entry, looked up): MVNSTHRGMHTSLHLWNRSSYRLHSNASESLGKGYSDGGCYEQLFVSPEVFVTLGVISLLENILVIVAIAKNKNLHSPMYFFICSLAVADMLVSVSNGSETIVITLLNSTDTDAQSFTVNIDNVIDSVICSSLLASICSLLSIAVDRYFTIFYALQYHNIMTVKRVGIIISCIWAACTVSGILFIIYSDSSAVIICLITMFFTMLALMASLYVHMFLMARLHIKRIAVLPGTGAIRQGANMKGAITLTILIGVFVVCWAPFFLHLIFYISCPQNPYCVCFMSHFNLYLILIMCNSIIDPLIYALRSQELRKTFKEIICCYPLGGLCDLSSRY
MC4R antagonist = antagonists of human melanocortin 4 receptor (MC4R); P32245; MC4R-expressing cells, MTII-stimulated cAMP, LANCE TR-FRET; actives 0.48% (n = 360,000); inhibition, % at 6.5 µM;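 active = inhibition above its plate's cutoff, the mean of tested wells on that plate plus 3 SD, cut at about 29% in these data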;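 note: 0% = Melanotan II alone and 100% = Melanotan II plus saturating MCL0020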
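Material – human MC4R-expressing U2OS cells · Repeats – no replicates · Detection – TR-FRET with Eu-cAMP and labeled anti-cAMP, 671 nm · Times – compound 30 min, challenge 1 h, detection 1 h · Compound – single nominal compound dose of 6.5 µM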
Bfl-1 A1 inh = inhibitors of the anti-apoptotic protein A1, read as caspase activation | MEF A1-2A-BIM cells, Caspase-Glo 3/7 luminescence, 3 h; percent of clofoctol response, vehicle zero | caspase activation, % (concentration not given with the values) | actives 0.066% (n = 330,000);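 active = over half of replicate activation scores above 10%, or exactly half above 10 with the replicate mean above 10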
CHOP UPR activ = activators of apoptotic arm of unfolded protein response (CHOP). actives 0.34% (n = 330,000). CHO-CHOP luciferase reporter, UPR activation, luminescence; percent of tunicamycin response over DMSO baseline. activation, % at 10 µM;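 active = at 10 µM dose, activation of 40% or more, normalized to positive control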;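 note: 100% = tunicamycin at 10 µg/mL and 0% = DMSO alone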
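Material: CHO-CHOP cells, stable luciferase reporter of PERK-eIF2a-CHOP signalling; quantity: 500 reporter cells seeded per well; buffer or medium: F12 medium containing 10% fetal bovine serum; compound: one dose, 10 µM in 0.5% DMSO; incubation: 6 h compound treatment, 37 °C; measured by: Steady-Glo luciferase luminescence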
UPR XBP1 act = activators of adaptive arm of unfolded protein response (XBP1); AID 463104; CHO-XBP1 luciferase reporter, IRE1-XBP1 UPR activation, luminescence; percent of tunicamycin response, DMSO as zero; activation, % at 20 µM; actives 0.33% (n = 330,000);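 active = versus positive control, 20 µM dose yields 30% or more activation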;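 note: 100% = tunicamycin at 10 µg/mL and 0% = DMSO only wells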
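assay system = CHO-XBP1 luciferase reporter cells | amount = 1000 cells/well | buffer or medium = F12 plus 10% FBS | compound dosing = single point, 20 µM final compound, 1% DMSO | incubation = 16-18 h cell attachment at 37 °C, then 6 h compound exposure | detection = Steady-Glo luminescence read | controls = tunicamycin 10 µg/mL and vehicle-only wells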
UPR XBP1 confirm = confirmation of adaptive unfolded protein response (XBP1) activators; shares compounds with UPR XBP1 act; CHO-XBP1 IRE1-XBP1 luciferase reporter, luminescence; activation, % at 20 µM; actives 63% (n = 1,000);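 active = reporter signal at least 30% of the positive control's activation in two or more of four replicate wells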;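 note: plate controls were DMSO negative control for no effect and tunicamycin 10 µg/mL positive control for full effect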
An asterisk follows results filed as active; / = no result shown.

SMILES | MC4R ag barr | MC4R antagonist | Bfl-1 A1 inh | CHOP UPR activ | UPR XBP1 act | UPR XBP1 confirm
FC(F)(F)c1cc(CCN2CCNC[C@@H]2Cc2ccccc2)cc(C(F)(F)F)c1 | 2.0 | -0.7 | -0.5 | 1.7 | 36.7* | 17.8
Cn1nc(C(C)(C)C)cc1C(=O)N1CCCCC1c1cc(C(=O)Nc2ccccc2Cl)no1 (centres undefined) | 2.0 | -8.9 | / | / | / | /
OC(c1ccc(F)cc1)c1nc(-c2cccc(F)c2)cs1 (centres undefined) | 0.3 | 2.3 | / | / | / | /
CCOc1ccc(OCC(=O)N(CCC2=CCCCC2)c2c(N)n(Cc3ccccc3)c(=O)[nH]c2=O)cc1 | -2.8 | 3.6 | 60.3* | 1.8 | 31.0* | 6.7
Cn1nnnc1Sc1ncnc2scc(-c3ccc(Cl)cc3)c12 | -1.4 | -20.2 | 1.9 | 1.2 | 45.9* | 112.7*
O=C1NC(=S)N/C1=C\C=C\c1ccccc1 | 0.5 | 3.4 | -0.8 | 0.5 | 39.1* | 5.1
COc1ccccc1-c1sc2cc3c(cc2c1-c1ccc(OCCN2CCCCC2)cc1)OCO3 | 3.0 | 3.4 | 1.1 | 6.3 | 34.9* | 35.9*
COc1cc2[nH]c3c(N4CCN(c5ccc(Cl)cc5)CC4)ncnc3c2cc1OC | 11.7* | 20.3 | 0.0 | 5.6 | 39.1* | 32.6*
COc1cccc2cc(C(=O)Nc3cc(C)cc(C)c3)/c(=N/NS(=O)(=O)c3ccccc3)oc12 | 0.4 | 4.9 | -0.1 | 1.0 | 240.2* | 4.3
CNC(=S)N/N=C1\C(=O)c2cccc3cccc1c23 | 1.9 | 17.3 | -1.7 | 33.4 | 33.4* | 22.3
COCCNC(=O)C1(C)CCCN(Cc2cc3ccccc3o2)C1 (centres undefined) | -0.7 | -2.6 | / | / | / | /
CC1CCC(C(O)(C(=O)c2ccccc2)c2ccccc2)C(=O)C1 (centres undefined) | 2.2 | 5.0 | / | / | / | /
COc1ccc(C(C)=O)cc1CN1C(=O)NC2(CCCCCCC2)C1=O | -3.3 | 12.9 | 0.4 | 0.9 | -0.9 | /
COc1ccccc1OCC(=O)Sc1ccc(C)cc1 | 1.4 | 12.4 | -0.4 | 7.5 | 33.9* | 19.0
CC(CC(=O)N(CCC1=CCCCC1)c1c(N)n(Cc2ccccc2)c(=O)[nH]c1=O)c1ccccc1 (centres undefined) | 5.3 | 3.8 | 0.8 | 5.9 | 39.7* | 15.9
COc1cc2c3c(c1)C(C)=CC(C)(C)N3C(=O)C2=O | -0.2 | -20.5 | -0.2 | 1.9 | 12.4 | /
CCC(=O)N1CCN(c2ccc(NC(=O)c3ccccc3)cc2)CC1 | -1.0 | 0.5 | 0.5 | -0.7 | 2.1 | /
O=C(N/N=C/c1ccccc1Cl)c1[nH]c2ccc(Br)cc2c1-c1ccccc1 | -3.1 | -26.5 | 1.5 | -0.4 | 49.7* | 59.1*
C=CCn1c(=O)c2ccc(C(=O)NCc3ccccc3)cc2n(Cc2ccc(C)cc2)c1=O | 0.0 | 25.9 | -0.1 | 1.1 | 43.8* | 18.3
Clc1ccccc1OCCNc1nc(NCC2CC2)nc2ccsc12 | -0.9 | -1.2 | / | / | / | /
O=C1COc2ccc(C(=O)COC(=O)c3nc(Cl)ccc3Cl)cc2N1 | -0.1 | 4.6 | / | 0.1 | -2.8 | /
CCc1nc2c(OCc3ccc(C(F)(F)F)cc3)cccn2c1N(C)C(=O)c1ccncc1 | -0.3 | -2.0 | / | / | / | /
CC1CCC(C(C)C)C(OC(=O)Cn2c(-c3ccccc3)[n+](C)c3ccccc32)C1 (centres undefined) | 2.3 | -13.1 | -0.5 | 16.8 | 18.7 | /
CCOc1ccc(N(CC(=O)Nc2c(C)cc(C)cc2C)C2=NC3CS(=O)(=O)CC3S2)cc1 (centres undefined) | -0.9 | 8.7 | / | / | / | /
Cc1ccc(-n2nc3c(N4CCC(C(=O)NCCc5ccccc5C)CC4)nnc(C)c3c2C)cc1 | 16.4* | 6.2 | -1.2 | 3.3 | 39.1* | 30.4*
SMILES | MC4R ag barr | MC4R antagonist | Bfl-1 A1 inh | CHOP UPR activ | UPR XBP1 act | UPR XBP1 confirm
Cn1nc2c3cc(F)ccc3n(Cc3ccc(F)cc3)cc-2c1=O | 0.2 | -0.7 | 0.3 | -0.2 | -3.8 | /
CC(CN1CCCCC1)OC(=O)c1ccc(Cl)cc1 (centres undefined) | -1.7 | -3.6 | -0.1 | -0.6 | 34.8* | 0.5
Cc1ccc(S(=O)(=O)N2C[C@H]3C(=O)C[C@@H](c4ccc(Cl)cc4)N(S(=O)(=O)c4ccccc4C)[C@H]3C[C@H]2c2ccc(Cl)cc2)cc1 | -0.8 | 7.9 | / | / | / | /
Cc1cc(C)c2c(=O)n3c(nc2c1)C(CC(C)C)NC(=O)c1cccnc1-3 (centres undefined) | -0.1 | 4.0 | / | / | / | /
C/C(=N/Nc1cc(-c2ccccc2)nc(-c2ccccc2)n1)c1ccc(O)cc1 | 5.8 | 16.4 | 0.5 | 3.7 | 67.8* | 57.5*
Cc1cc(SCC(=O)N/N=C/c2ccc(O)cc2O)nc2ccccc12 | 0.1 | 0.3 | -0.6 | -0.3 | -5.2 | /
COc1cccc2ccc(CC(O)(c3ccccc3)c3ccccc3)nc12 | 0.0 | 15.7 | / | / | / | /
O=C(CCCCCn1c(=S)[nH]c2cc3c(cc2c1=O)OCO3)N1CCN(c2ccccc2)CC1 | 1.8 | 17.7 | 0.6 | -0.7 | 17.9 | /
COc1ccc(CCNC(=O)c2cc3c(=O)n4ccccc4nc3n(Cc3ccco3)c2=N)cc1OC | -4.9 | -32.6 | 0.6 | 6.9 | 43.4* | -2.8
O=C(NC(=S)Nc1cc(S(=O)(=O)N2CCOCC2)ccc1O)c1ccco1 | 0.3 | -1.3 | -0.1 | 1.3 | 0.2 | /
Cn1c(/C=N/Nc2nc3ccccc3[nH]2)nc2ccccc21 | -4.0 | 1.8 | -4.7 | 1.0 | 20.8 | /
CC(C)(C)C(=O)NC(=S)NNC(=O)c1sc2ccccc2c1Cl | -8.6 | -4.6 | 0.7 | 19.6 | 34.5* | 31.1*
N=c1c2ccccc2nc2n1CCCCC2 | 2.5 | -0.2 | / | / | / | /
COC(=O)C1C(O)=C(C=Nc2cccc3ccccc23)C(=O)CC1(C)C (centres undefined) | -2.0 | 11.7 | 0.4 | 9.3 | 120.7* | 110.3*
Cc1ccc(Cn2c(=O)n(-c3ccccc3)c(=O)c3ccc(C(=O)NCc4ccco4)cc32)cc1 | 7.6 | 4.5 | -0.4 | 1.0 | 34.9* | 30.9*
CC(=O)Oc1ccc(Cn2c(C)c(C(=O)NC3CC3)sc2=O)cc1 | 1.2 | 1.9 | / | / | / | /
COC(=O)c1c(NC(=O)c2ccco2)sc(C)c1C | 5.7 | 13.6 | 0.6 | -1.2 | 7.2 | /
O=C(Oc1ccc(F)cc1C(=O)/C=C/c1cccs1)c1cccc([N+](=O)[O-])c1 | -1.9 | -14.5 | 0.7 | 8.3 | 37.6* | 82.7*
CC(NCC(O)COc1ccc2ccccc2c1)c1ccccc1 (centres undefined) | 4.1 | -6.8 | 1.6 | -1.3 | 12.7 | /
CC(=O)c1cc2cccc(OC3(C)CCN(Cc4ccc(-c5ccccn5)cc4)C3)c2o1 (centres undefined) | -1.2 | 5.2 | / | / | / | /
